# Assay results reported in the EternaBench riboswitch data.
# Tested on: MS2 coat protein
# Experiment: apparent Kd, MS2 coat protein; higher = weaker binding; RNA-MaP array; FMN 200 µM where present
# In short: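 Green signal was scaled to red-channel RNA signal and control-cluster median Fmax, and the apparent Kd was taken as the median of filtered per-cluster binding-curve fits. The binding series used SNAP-549-labelled MS2 coat protein from 0.7 or 1.5 nM, doubling to 3 µM, on designs transcribed by stalled E. coli RNA polymerase on Illumina sequencing-chip clusters. Each series ran without and then with constant ligand in 100 mM Tris-HCl pH 7.5, 80 mM KCl, 4 mM MgCl2, BSA, DTT, yeast tRNA and Tween-20.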
# [1] = designed as: ON switch for flavin mononucleotide, no ligand
# [2] = ligand present: flavin mononucleotide, designed as: ON switch for flavin mononucleotide
# [3] = designed as: OFF switch for flavin mononucleotide, no ligand
# [4] = ligand present: flavin mononucleotide, designed as: OFF switch for flavin mononucleotide
Sequence,apparent Kd [1] [nM],apparent Kd [2] [nM],apparent Kd [3] [nM],apparent Kd [4] [nM]
AAAAAAAAAACUGAGGAUAUGAAAUAAUAGACAUGAGGAUCACCCAUGUUUUCGGUCGAAAAAAUGCAGAAGGCAGAAAAAAAAAA,31.6,29.1,–,–
AAAAAACAUGAGGAUCACCCAUGUCAGGAUAUCUGUAUUCAAUCCUCGGAUUGAAUACAGAGAAGGGACAUGGA,–,–,42,22.8
AAAAAACAUGAGGAUCACCCAUGUCGAAAGACAUGAGGAUAUGUACAGACUUCGGUCUGUACAGAAGGCAUGUCUU,37.3,15.2,–,–
AAAAAACAUGAGGAUCACCCAUGUGAGGAUAUCCUGGUUGAAAAAAAAAAAACAACCAGGAGAAGGCACAAAAA,–,–,88.4,132
AAAAAACAUGAGGAUCACCCAUGUGAGGAUAUCGUGCAGAAAAAAAAAAAAAACUGCACGAGAAGGCACAUGAA,–,–,237,460
AAAAAGACAGGAUAUACAUGAGGAUCACCCAUGUGAAAAAAAAAAAAAAAAAAAAAGUGUAGAAGGGUCAAAAA,–,–,48.9,35.4
AAAAAGUGAGGAUAUACAUGAAAAAAAAAAAAAAAAAAAAAACAUGAGGAUCACCCAUGUAGAAGGCGCAAAAA,–,–,55.1,45.7
AAAAAUAGAGGAUAUACAUGAAAAAAAAAAAAAAAAAAAAAACAUGAGGAUCACCCAUGUAGAAGGCUAAAAAA,–,–,45.3,30.3
AAAAAUGGAGGAUAUACAUGAGGAUCACCCAUGUGUGGCUAUACUAUGUGCUCGUCAGGUAGAAGGCCAAAAAA,–,–,31.2,59.2
AAAACAGCGCGUCCCGCGCCAACUACAGAAGGCCAACAUGAGGAUCACCCAUGUACAAACUAGAUGGAGGAUAUGUAGGUUCUA,6.35,4.5,–,–
AAAACAUGAGGAUCACCCAUGUAAAGAACGGUUAAUAGAUCUGAGGAUAUACUAGAAUUUAGGUAGUAGAAGGCAGUGGGUACA,35,26.2,–,–
AAAACAUGAGGAUCACCCAUGUAAAGAUCGGUUAAUAAAAGUGAGGAUAUACUAAAUUUUAUAUAGUAGAAGGCACUGGGUACA,22.9,30.1,–,–
AAAACAUGAGGAUCACCCAUGUAAAGAUCGGUUAAUAGAGGUGAGGAUAUACGAACUUAAAGGUGGUAGAAGGCACUGGGUACA,71.6,53.3,–,–
AAAACAUGAGGAUCACCCAUGUUAAGAUCGGUUAAUAGAAGUGAGGAUAUACGAAGUUAAAGCUGGUAGAAGGCACUGGGUACA,29.2,26.5,–,–
AAAACCUCAUGAGGAUAUCCAACAUGAGGAUCACCCAUGUUAGUCUCAGUACUAGGUACUUGAGAGGAGAAGGCAUGCCAGGGC,123,36.2,–,–
AAAACGUGAGGAUAUCCAAUAUAUGACAUGAGGAUCACCCAUGUUUCCACUCGUACCUCCGGAGAAGGCACUUUUU,–,–,54.6,44.9
AAAACUGGAGGAUAUACAUGAGGAUCACCCAUGUGUGGGUAUACUGUGUCGGCGUCAGGUAGAAGGCCACAAAA,–,–,108,88.7
AAAAGACAUGAGGAUCACCCAUGUAAAAACAUAGGAGGAUAUGUUUGGAAACUAGACUGAACAGAAGGCCUUUGUC,22.9,17,–,–
AAAAGACAUGAGGAUCACCCAUGUAAAAACAUGAGAGGAUAUCAUCUGACUUCGGUCAGAUGAGAAGGCUCAUGUC,48.7,26.9,–,–

Sequence,apparent Kd [1] [nM],apparent Kd [2] [nM],apparent Kd [3] [nM],apparent Kd [4] [nM]
AAAAGACAUGAGGAUCACCCAUGUAAAGACGUAGGAGGAUAUGUCUUGAAAAAAGACUUGACAGAAGGCCUGUGUC,26.4,19,–,–
AAAAGGUCAGGAUAUACAAAAAAAAAAAAAAAAAAAAAAAAGUAGAAGGGACAUGAGGAUCACCCAUGUGAAAA,–,–,86.1,74
AAAAGGUGAGGAUAUACAUGAGGAUCACCCAUGUAGAAAGGAAGUGUAAAAAAAAAGUGUAGAAGGCAUCAUGA,–,–,58.7,60.6
AAAAGUCGAGGAUAUGCAAAAUGAUUGCGAAAGCAAUCAAAACAUGAGGAUCACCCAUGUAGAAGGCGACAAAA,–,–,21.3,13.9
AAAAUAUAAAGAGAGGAUAUCCAAAGAACCACAUGAGGAUCACCCAUGUAAAGAAAGAAUAAGUGGGAGAAGGCUCAAAUAAUAA,187,29.2,–,–
AAAAUCAAUUGAGGAUAUUCAUACACUACAUACGGAGAAGGCAAACAAUCAUGAGGACAUGAGGAUCACCCAUGUUGUGACCAU,22.3,16.3,–,–
AAAAUCUAUAGAGGAUAUCCAUACACUGCAUACGGAGAAGGCUAACAAUCAUGAGGACAUGAGGAUCACCCAUGUUGUGACCAU,19.9,13.6,–,–
AAAAUGUGAGGAUAUCAGGUGUGCUAGAGAACUGGUACAUCUGAGAAGGCACAUGAGGAUCACCCAUGUUCUUC,–,–,34.6,156
AAACAAACAACGCAGGAUAUGCAAAAACCCACAUGAGGAUCACCCAUGUCCCAACAACAAACAAAGCAGAAGGGCGAACAAACAAA,105,55.4,–,–
AAACAAGCAGGGAUGCUUCGCAGGGAGGAUAUCUGACUGGGCGGACAUGAGGAUCACCCAUGUACAGAGAAGGCCCAAAGCACC,–,–,620,32
AAACACGAUCGAGGAUAUCAUGCUUACGUCCCGGAUCCAUAAACAUGAGGAUCACCCAUGUGAUAUGAGAAGGCGAUAGUCAUA,–,–,19.5,26.9
AAACACGGACAUGAGGAUCACCCAUGUGGCGAAAGCCUUGGGAGAAGGCCGAUUGCAAAGCAAUCGGAGGAUAUUCGUACCGUG,237,13.8,–,–
AAACAGGAAGGAUAUACAUUAUCGGAUCUUCUGGCAAUGCCACAUGAGGAUCACCCAUGUAGAAGGUCCAAAUU,–,–,13.6,22.9
AAACAGGCAGGAUAUACAUGAGGAUCACCCAUGUGCAUAAACUGGCUGCGUCCGAAUCGUAGAAGGGCCUGCAU,–,–,502,126
AAACAGGGAGGAUAUACAUAGAUCCUCUAACCUAAUUGGUCACAUGAGGAUCACCCAUGUAGAAGGCCCUUAGG,–,–,–,11.3
AAACAGGGAGGAUAUACAUGAGGAUCACCCAUGUUCGAGCGUCCUUGAACUACCUCAGGUAGAAGGCCCUAAUU,–,–,372,112
AAACAUGUCCGAGGAUAUCUGAGAUCAUUUUCAAGAGAAGGCGGACAUGAGGAUCACCCAUGUCUCUCCUCAUCAACUCCACAU,–,–,7.47,39.1
AAACAUGUCCGAGGAUAUCUGGAAACACUUUCAAGAGAAGGCGGACAUGAGGAUCACCCAUGUCUCUCCUCAUCAACUACAAAU,–,–,8.71,49.3
AAACAUGUCCGAGGAUAUCUGGAAACAUUUCCAAGAGAAGGCGGACAUGAGGAUCACCCAUGUCUCUCCUCAUCAAAUCCAAGA,–,–,8,77.4

Sequence,apparent Kd [1] [nM],apparent Kd [2] [nM],apparent Kd [3] [nM],apparent Kd [4] [nM]
AAACAUGUCCGAGGAUAUCUGGAAACAUUUUCAAGAGAAGGCGGACAUGAGGAUCACCCAUGUCUCUCCUCAUCAAAUCCAAGU,–,–,21.4,148
AAACCACAUGAGGAUCACCCAUGUGAUAAAAGCAUAGGAUAUCUGGAUGUGAGAGGCGGCAGAGAAGGAUGCACGC,61.5,53.9,–,–
AAACCUAUAGGAUAUACAUGAGGAUCACCCAUGUUGCGAUUUUUUAGGUAACAGAUCCGUAGAAGGGUAGGUCA,–,–,36.4,66.6
AAACGCCAACAUGAGGAUCACCCAUGUUCUAGUUUAGGGUCGCAGGAUAUGACUUCGAAGCUUAGUCAGAAGGGUGAGUCCACA,13.7,11.2,–,–
AAACUCAUGCAGAAGGGACAAACGGGUGGGAUCUGCAUGUGCACAUGAGGAUCACCCAUGUGGUGUCAGGAUAUGCUGGGCACG,–,–,102,75.2
AAAGAACAUGAGGAUCACCCAUGUGAGGAUAUGCGAAAACCGCUGGCGCACCAGACGGGCAGAAGGCAUAUGGU,–,–,75.6,92.5
AAAGACAUGAGGAUCACCCAUGUCGGUAUAACUUAAGCGUCACAGGAUAUGUUACGAAAUUAUGGACAGAAGGGUGAGCUGUGG,23.8,9.02,–,–
AAAGCAUACCGAGGAUAUUCAUAUAAUAAAUAAACAUGAGGAUCACCCAUGUGGCGAAAGCCUAGGGAGAAGGCGGAAUGCUAA,197,24.6,–,–
AAAGGACGAGGAUAUACAUGAGGAUCACCCAUGUGUAAAACGUAAUAAAAUAACUUAUGUAGAAGGCGUCCAAA,–,–,30.6,216
AAAGGUACAGGAUAUGCGUGGAAAAAGUGUAUUCAAAAAAAACAUGAGGAUCACCCAUGUAGAAGGGUACCAAA,–,–,81,269
AAAGGUGAUUCAGGAUAUGUGUAGGAGGGCGGCGCAGAAGGGAAUCUAGCCCGACGUCAUACAUGAGGAUCACCCAUGUAUGCC,28.7,18.5,–,–
AAAGUGCCGACGAAGGAUAUAGCGGGUGAGACAUGAGGAUCACCCAUGUAUGCAGAACUCAUCCUCUAGAAGGUUGAGACGGCUA,113,177,–,–
AAAGUGUAAGGAUAUGCUGCUCGUCACUUGCGUGAUGAGUAGCAGAAGGUACAUGAGGAUCACCCAUGUAAAAA,–,–,28.8,38.3
AAAGUGUCAGGAUAUACAUGAGGAUCACCCAUGUAUCUUUUUGAUCGUAGGGUGCACCGUAGAAGGGACACUCC,–,–,27.4,37.1
AAAGUGUGAGGAUAUCCUGGGCUGGGCCGGGAGGUUCGGUUGGAGAAGGCACAUGAGGAUCACCCAUGUAACGG,–,–,62.7,53.4
AAAUAAAUGACUCAGGAUAUAUCAUAGAAUACAUGAGGAUCACCCAUGUUUUAAUAACAUGUUUGGUAGAAGGGAGUCAAUAAAU,80.4,29.3,–,–
AAAUAACCUAGCAAAAUUUCCUCACAUGAGGAUCACCCAUGUAGAAGGCUGUCCUAAAAUAGGACAGAGGAUAUACGUGCUAGG,–,–,6.82,107
AAAUAGCAUGAGGAUAUUGGACUGGAUUCAGUACGAGAAGGCAUGACAUGAGGAUCACCCAUGUUUUGUUGGGA,–,–,51.7,202
